Test results from ChEMBL document CHEMBL2384923, “Design, synthesis and antimicrobial activities evaluation of Schiff base derived from secnidazole derivatives as potential FabH inhibitors” (Bioorg Med Chem, 2013).
≈ marks a conversion by molar mass, not a printed value.

Columns and labels:
Escherichia coli = test: Antimicrobial activity against Escherichia coli ATCC 25922 after 24 hrs by two fold serial dilution method; assay type: functional; details: ATCC 25922, 24 h
How it was run: (§1)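 Tested per NCCLS by two-fold serial dilution in nutrient broth. The inoculum came from 24 h cultures on nutrient agar at 37 ± 1 °C and was adjusted with sterile saline to 1 ×10^4-105 CFU. […] Tubes were incubated at 37 ± 1 °C, and MIC was read visually after 24 h. Kanamycin and DDCP served as standards.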

Staphylococcus aureus = test: Antimicrobial activity against Staphylococcus aureus ATCC 6538 after 24 hrs by two fold serial dilution method; assay type: functional; details: ATCC 6538, 24 h; how it was run: as §1
Pseudomonas aeruginosa = test: Antimicrobial activity against Pseudomonas aeruginosa ATCC 27853 after 24 hrs by two fold serial dilution method; assay type: functional; details: ATCC 27853, 24 h; how it was run: as §1
Bacillus subtilis = test: Antimicrobial activity against Bacillus subtilis ATCC 530 after 24 hrs by two fold serial dilution method; assay type: functional; details: ATCC 530, 24 h; how it was run: as §1
[1] = Inhibition of Escherichia coli N-terminal His-tagged full length FabH expressed in Escherichia coli BL21 (DE3) using [3H]acetyl-CoA as substrate assessed as incorporation of [3H] signal into product after 25 mins by liquid scintillation counting analysis
How it was run: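 His-tagged FabH was purified on Ni-NTA. Holo-ACP was made from apo-ACP with ACPS and CoA. The 20 µL reaction held pH 7.0 sodium phosphate (20 mM), 0.5 mM DTT, 0.25 mM MgCl₂, 2.5 µM holo-ACP and 1 nM FabH, preincubated 1 min. The reaction started with a 2 µL mix of 25 µM acetyl-CoA and 0.75 µCi [³H]acetyl-CoA and ran 25 min. It was stopped with ice-cold TCA, and the washed pellet was counted. Inhibitors were added from DMSO stock, ≤2% DMSO final, and IC50 was determined.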

**Q.** Which MIC (Escherichia coli) does the source give for `Cc1ncc([N+](=O)[O-])n1CC(=O)N/N=C/c1ccc(F)cc1` here?
**A.** > 100 µg/mL

**Q.** What about the MIC (Staphylococcus aureus) of the same compound?
**A.** > 100 µg/mL

**Q.** What about the MIC (Pseudomonas aeruginosa) of the same compound?
**A.** > 100 µg/mL

**Q.** What about the MIC (Bacillus subtilis) of the same compound?
**A.** > 100 µg/mL

**Q.** And the IC50 [1]?
**A.** 58.3 µM

**Q.** Which results are given for `Cc1ncc([N+](=O)[O-])n1CC(=O)N/N=C/c1ccc(Cl)cc1`?
**A.** MIC (Escherichia coli): 50 µg/mL (≈ 155 µM); MIC (Staphylococcus aureus): > 100 µg/mL; MIC (Pseudomonas aeruginosa): 50 µg/mL (≈ 155 µM); MIC (Bacillus subtilis): > 100 µg/mL

**Q.** Which results are given for `COc1ccc(/C=N/NC(=O)Cn2c([N+](=O)[O-])cnc2C)cc1`?
**A.** MIC (Escherichia coli): 6.25 µg/mL (≈ 19.7 µM); MIC (Staphylococcus aureus): 12.5 µg/mL (≈ 39.4 µM); MIC (Pseudomonas aeruginosa): 6.25 µg/mL (≈ 19.7 µM); MIC (Bacillus subtilis): 6.25 µg/mL (≈ 19.7 µM); IC50 [1]: 4.5 µM

**Q.** Which results are given for `Cc1ncc([N+](=O)[O-])n1CC(=O)N/N=C/c1ccccc1[N+](=O)[O-]`?
**A.** MIC (Escherichia coli): 25 µg/mL (≈ 75.2 µM); MIC (Staphylococcus aureus): 12.5 µg/mL (≈ 37.6 µM); MIC (Pseudomonas aeruginosa): 25 µg/mL (≈ 75.2 µM); MIC (Bacillus subtilis): 12.5 µg/mL (≈ 37.6 µM); IC50 [1]: 19.8 µM

**Q.** For `Cc1ncc([N+](=O)[O-])n1CC(=O)N/N=C/c1ccc(Br)cc1`, which MIC (Escherichia coli) is on record?
**A.** 25 µg/mL (≈ 68.3 µM)

**Q.** And the MIC (Staphylococcus aureus)?
**A.** 25 µg/mL (≈ 68.3 µM)

**Q.** And the MIC (Pseudomonas aeruginosa)?
**A.** 12.5 µg/mL (≈ 34.1 µM)

**Q.** And the MIC (Bacillus subtilis)?
**A.** 25 µg/mL (≈ 68.3 µM)

**Q.** With `Cc1ncc([N+](=O)[O-])n1CC(=O)N/N=C/c1cccc(F)c1` as the compound, how does the MIC (Escherichia coli) read?
**A.** 50 µg/mL (≈ 164 µM)

**Q.** And the MIC (Staphylococcus aureus)?
**A.** 25 µg/mL (≈ 81.9 µM)

**Q.** What about the MIC (Pseudomonas aeruginosa) of the same compound?
**A.** 50 µg/mL (≈ 164 µM)

**Q.** What about the MIC (Bacillus subtilis) of the same compound?
**A.** 25 µg/mL (≈ 81.9 µM)

**Q.** Which MIC (Escherichia coli) does the source give for `COc1ccc(/C=N/NC(=O)Cn2c([N+](=O)[O-])cnc2C)cc1OC` here?
**A.** 12.5 µg/mL (≈ 36 µM)

**Q.** What about the MIC (Staphylococcus aureus) of the same compound?
**A.** 12.5 µg/mL (≈ 36 µM)

**Q.** What about the MIC (Pseudomonas aeruginosa) of the same compound?
**A.** 12.5 µg/mL (≈ 36 µM)

**Q.** What about the MIC (Bacillus subtilis) of the same compound?
**A.** 25 µg/mL (≈ 72 µM)

**Q.** What about the IC50 [1] of the same compound?
**A.** 8.8 µM

**Q.** Which MIC (Escherichia coli) does the source give for `Cc1cc(/C=N/NC(=O)Cn2c([N+](=O)[O-])cnc2C)cc(C)c1C` here?
**A.** 3.13 µg/mL (≈ 9.5 µM)

**Q.** And the MIC (Staphylococcus aureus)?
**A.** 3.13 µg/mL (≈ 9.5 µM)

**Q.** What about the MIC (Pseudomonas aeruginosa) of the same compound?
**A.** 6.25 µg/mL (≈ 19 µM)

**Q.** What about the MIC (Bacillus subtilis) of the same compound?
**A.** 3.13 µg/mL (≈ 9.5 µM)

**Q.** And the IC50 [1]?
**A.** 2.3 µM

**Q.** For `Cc1ccc(/C=N/NC(=O)Cn2c([N+](=O)[O-])cnc2C)cc1`, which MIC (Escherichia coli) is on record?
**A.** 6.25 µg/mL (≈ 20.7 µM)

**Q.** What about the MIC (Staphylococcus aureus) of the same compound?
**A.** 12.5 µg/mL (≈ 41.5 µM)

**Q.** And the MIC (Pseudomonas aeruginosa)?
**A.** 6.25 µg/mL (≈ 20.7 µM)

**Q.** And the MIC (Bacillus subtilis)?
**A.** 25 µg/mL (≈ 83 µM)

**Q.** And the IC50 [1]?
**A.** 6.2 µM

**Q.** For `Cc1ncc([N+](=O)[O-])n1CC(=O)N/N=C/c1ccc(F)cc1F`, which MIC (Escherichia coli) is on record?
**A.** 50 µg/mL (≈ 155 µM)

**Q.** And the MIC (Staphylococcus aureus)?
**A.** 25 µg/mL (≈ 77.3 µM)

**Q.** What about the MIC (Pseudomonas aeruginosa) of the same compound?
**A.** 50 µg/mL (≈ 155 µM)

**Q.** What about the MIC (Bacillus subtilis) of the same compound?
**A.** 50 µg/mL (≈ 155 µM)

**Q.** With `Cc1ncc([N+](=O)[O-])n1CC(=O)N/N=C/c1ccccc1Cl` as the compound, how does the MIC (Escherichia coli) read?
**A.** > 100 µg/mL

**Q.** What about the MIC (Staphylococcus aureus) of the same compound?
**A.** 50 µg/mL (≈ 155 µM)

**Q.** What about the MIC (Pseudomonas aeruginosa) of the same compound?
**A.** > 100 µg/mL

**Q.** And the MIC (Bacillus subtilis)?
**A.** 50 µg/mL (≈ 155 µM)

**Q.** For `Cc1ncc([N+](=O)[O-])n1CC(=O)N/N=C/c1cccc(Br)c1`, which MIC (Escherichia coli) is on record?
**A.** 25 µg/mL (≈ 68.3 µM)

**Q.** And the MIC (Staphylococcus aureus)?
**A.** > 100 µg/mL

**Q.** What about the MIC (Pseudomonas aeruginosa) of the same compound?
**A.** 50 µg/mL (≈ 137 µM)

**Q.** And the MIC (Bacillus subtilis)?
**A.** > 100 µg/mL

**Q.** Which MIC (Escherichia coli) does the source give for `Cc1ncc([N+](=O)[O-])n1CC(=O)N/N=C/c1cccc([N+](=O)[O-])c1` here?
**A.** 25 µg/mL (≈ 75.2 µM)

**Q.** And the MIC (Staphylococcus aureus)?
**A.** 50 µg/mL (≈ 150 µM)

**Q.** What about the MIC (Pseudomonas aeruginosa) of the same compound?
**A.** 50 µg/mL (≈ 150 µM)

**Q.** And the MIC (Bacillus subtilis)?
**A.** > 100 µg/mL

**Q.** Which MIC (Escherichia coli) does the source give for `Cc1ncc([N+](=O)[O-])n1CC(=O)N/N=C/c1cccc(Cl)c1` here?
**A.** 25 µg/mL (≈ 77.7 µM)

**Q.** And the MIC (Staphylococcus aureus)?
**A.** 50 µg/mL (≈ 155 µM)

**Q.** And the MIC (Pseudomonas aeruginosa)?
**A.** 50 µg/mL (≈ 155 µM)

**Q.** And the MIC (Bacillus subtilis)?
**A.** 50 µg/mL (≈ 155 µM)

**Q.** Which results are given for `Cc1ncc([N+](=O)[O-])n1CC(=O)N/N=C/c1ccc([N+](=O)[O-])cc1`?
**A.** MIC (Escherichia coli): 25 µg/mL (≈ 75.2 µM); MIC (Staphylococcus aureus): 25 µg/mL (≈ 75.2 µM); MIC (Pseudomonas aeruginosa): 25 µg/mL (≈ 75.2 µM); MIC (Bacillus subtilis): 50 µg/mL (≈ 150 µM)

**Q.** With `Cc1ncc([N+](=O)[O-])n1CC(=O)N/N=C/c1ccc(O)cc1` as the compound, how does the MIC (Escherichia coli) read?
**A.** 50 µg/mL (≈ 165 µM)

**Q.** And the MIC (Staphylococcus aureus)?
**A.** > 100 µg/mL

**Q.** What about the MIC (Pseudomonas aeruginosa) of the same compound?
**A.** > 100 µg/mL

**Q.** What about the MIC (Bacillus subtilis) of the same compound?
**A.** > 100 µg/mL

**Q.** What does the source list for `NC[C@H]1O[C@H](O[C@H]2[C@H](O)[C@@H](O[C@H]3O[C@H](CO)[C@@H](O)[C@H](N)[C@H]3O)[C@H](N)C[C@@H]2N)[C@H](O)[C@@H](O)[C@@H]1O` [KANAMYCIN]?
**A.** MIC (Escherichia coli): 3.13 µg/mL (≈ 6.46 µM); MIC (Staphylococcus aureus): 1.56 µg/mL (≈ 3.22 µM); MIC (Pseudomonas aeruginosa): 3.13 µg/mL (≈ 6.46 µM); MIC (Bacillus subtilis): 1.56 µg/mL (≈ 3.22 µM)

**Q.** Which MIC (Escherichia coli) does the source give for `Cc1ncc([N+](=O)[O-])n1CC(=O)N/N=C/c1ccc(N(C)C)cc1` here?
**A.** 12.5 µg/mL (≈ 37.8 µM)

**Q.** What about the MIC (Staphylococcus aureus) of the same compound?
**A.** 25 µg/mL (≈ 75.7 µM)

**Q.** And the MIC (Pseudomonas aeruginosa)?
**A.** 12.5 µg/mL (≈ 37.8 µM)

**Q.** And the MIC (Bacillus subtilis)?
**A.** 12.5 µg/mL (≈ 37.8 µM)

**Q.** And the IC50 [1]?
**A.** 15.9 µM

**Q.** For `COc1cccc(/C=N/NC(=O)Cn2c([N+](=O)[O-])cnc2C)c1`, which MIC (Escherichia coli) is on record?
**A.** 25 µg/mL (≈ 78.8 µM)

**Q.** And the MIC (Staphylococcus aureus)?
**A.** 25 µg/mL (≈ 78.8 µM)

**Q.** What about the MIC (Pseudomonas aeruginosa) of the same compound?
**A.** 50 µg/mL (≈ 158 µM)

**Q.** What about the MIC (Bacillus subtilis) of the same compound?
**A.** 50 µg/mL (≈ 158 µM)

**Q.** For `COc1ccccc1/C=N/NC(=O)Cn1c([N+](=O)[O-])cnc1C`, which MIC (Escherichia coli) is on record?
**A.** 50 µg/mL (≈ 158 µM)

**Q.** And the MIC (Staphylococcus aureus)?
**A.** > 100 µg/mL

**Q.** And the MIC (Pseudomonas aeruginosa)?
**A.** 50 µg/mL (≈ 158 µM)

**Q.** What about the MIC (Bacillus subtilis) of the same compound?
**A.** > 100 µg/mL

**Q.** And the IC50 [1]?
**A.** 42.4 µM

**Q.** For `Cc1ncc([N+](=O)[O-])n1CC(=O)N/N=C/c1ccccc1F`, which MIC (Escherichia coli) is on record?
**A.** > 100 µg/mL

**Q.** And the MIC (Staphylococcus aureus)?
**A.** > 100 µg/mL

**Q.** And the MIC (Pseudomonas aeruginosa)?
**A.** > 100 µg/mL

**Q.** What about the MIC (Bacillus subtilis) of the same compound?
**A.** > 100 µg/mL

**Q.** What about the IC50 [1] of the same compound?
**A.** 47.5 µM
